Assay outcomes as filed in PubChem.
Rows were chosen to be rich in hits. Some 2.9% of all compounds tested hit in one or more screens of this group.
PGC1a acetyl inh – modulators of PGC1a acetylation | U2OS PGC1a acetylation, AlphaScreen anti-acetyl-lysine; with virally co-expressed GCN5 acetyltransferase | inhibition, % at 15.6 µM | 0.17% of 350,000 active;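 active means every replicate shows inhibition of at least 40%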
SIRT5 block – inhibitors of human sirtuin-5 desuccinylase. AID 652115. Q9NXA8. inhibition, % at 15 µM. 1.1% of 330,000 active. Purified SirT5, succinyl-peptide AMC, trypsin-coupled fluorescence; in the data active means inhibition above about 15%
Target sequence (Q9NXA8 whole entry, looked up): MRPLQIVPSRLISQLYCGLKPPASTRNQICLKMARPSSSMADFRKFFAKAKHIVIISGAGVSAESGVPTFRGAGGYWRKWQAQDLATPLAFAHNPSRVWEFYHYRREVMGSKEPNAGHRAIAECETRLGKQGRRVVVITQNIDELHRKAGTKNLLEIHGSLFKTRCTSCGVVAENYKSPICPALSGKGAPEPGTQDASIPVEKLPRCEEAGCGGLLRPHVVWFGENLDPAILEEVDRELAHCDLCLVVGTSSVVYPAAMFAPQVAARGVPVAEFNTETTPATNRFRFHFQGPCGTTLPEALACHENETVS
DENV2 CPE rescue – inhibitors of DENV2 cytopathic effect. CPE inhibition, % at 9.99 µM. 1.7% of 350,000 active. DENV2-infected cells, cytopathic effect rescue, plate reader. AID 651640; in the data active means CPE inhibition above about 20%, passing the limit was not always enough; tested in BHK-21 cells
C2C12 statin – suppression of simvastatin myotoxicity; C2C12 myotubes + simvastatin, ATP luminescence, 48 h; scaled: DMSO 0, geranylgeraniol control 100; rescue of ATP level, % at 7.49 µM; 0.78% of 330,000 active;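 active means mean ATP rescue above about 67%, or every replicate alone reaching that limit, limit read from the data, passing the limit was not always enough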;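 further: myotubes were challenged with 10 µM simvastatin during compound exposure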
S100A4 MyoIIA – inhibitors of human S100A4 binding to myosin IIA peptide | P26447 | S100A4/TAMRA-MyoIIA peptide fluorescence polarization | inhibition, % at 10.7 µM | 0.14% of 360,000 active | AID 652163;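 active means mean inhibition of at least 70% across replicates, with every replicate also reaching that level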
Target sequence (P26447 whole entry, looked up): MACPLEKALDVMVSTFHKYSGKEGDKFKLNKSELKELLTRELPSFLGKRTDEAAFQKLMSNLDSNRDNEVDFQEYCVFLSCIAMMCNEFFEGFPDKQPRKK
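Test system – S100A4 monomer (human) · Compound – single-point compound testing · Schedule – 5 min incubation before reading · Probe or stimulus – TAMRA-labelled myosin IIA heavy-chain peptide probe, 5 nM · Benchmarks – neutral control DMSO, positive control TFP · Medium – Calcium-containing HEPES buffer, pH 7.2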
A number is an active result; . = inactive; ? = inconclusive; / = not tested or not shown; ! = not confirmed by another sample.

SMILES	PGC1a acetyl inh	SIRT5 block	DENV2 CPE rescue	C2C12 statin	S100A4 MyoIIA
CCN(C)c1cc2c(c3c1ccn3C)C1CCC2C1 (stereo unspecified)	.	.	?	.	.
CC(C)NC(=O)N(C)C[C@H]1OCc2ccccc2-c2ccccc2C(=O)N([C@@H](C)CO)C[C@H]1C	.	.	.	.	.
CC1=[N+](C)c2ccc3ccccc3c2C1(C)C	/	.	?	/	145
COc1ccc(NC(=O)N(C)C[C@@H]2Oc3ccc(NS(=O)(=O)c4c(C)noc4C)cc3C(=O)N([C@H](C)CO)C[C@@H]2C)cc1	.	.	90	.	.
COc1cccc(C#Cc2ccc([C@H]3[C@@H](CO)N(C(=O)C4CC4)[C@H]3C#N)cc2)c1	.	.	.	.	.
Cc1ccc2c(c1)N(S(=O)(=O)c1ccc(F)cc1)C(C(C)(C)C)CO2 (stereo unspecified)	.	/	/	.	/
Cc1ccc(S(=O)(=O)Nc2ccc3c(c2)C(=O)N([C@@H](C)CO)C[C@H](C)[C@@H](CN(C)C(=O)Nc2ccccc2)O3)cc1	.	.	?	.	.
Cc1cccc(S(=O)(=O)N(C)C[C@H]2OCc3cnnn3CCCC(=O)N([C@H](C)CO)C[C@@H]2C)c1	.	21!	?	.	.
CCNc1ccc(C(=O)Nc2ccc3nc(C)sc3c2)cc1[N+](=O)[O-]	/	.	33	/	.
COc1ccc2c(c1)C(=O)O[C@@H](c1ccccc1)C[C@@H](O)C(=O)CC2	/	20	33	/	.
O=C1Nc2ccccc2/C1=C/c1ccccc1Cl	.	.	.	.	.
CC(=O)c1cccc(NC(=O)CN(c2cccc(F)c2)S(C)(=O)=O)c1	.	/	/	111	/
CS(=O)(=O)N1CCCCN2[C@@H](CO)[C@@H](c3ccc(C4=CCCC4)cc3)[C@@H]2C1	.	.	29.2	/	.
C[C@@H]1CN([C@H](C)CO)C(=O)c2cc(C#Cc3ccccn3)cnc2O[C@@H]1CN(C)Cc1ccccc1	.	/	/	.	/
CCOC(=O)c1cnn(-c2ncnc3sc(C)c(C)c23)c1N	.	/	/	81	/
Cc1ccc(C(=O)c2c3ccc([N+](=O)[O-])cc3[n+]([O-])n2CCCC(N)=O)cc1	.	/	69.9	.	.
CC(C)=CCN1CCN(Cc2cn(C(C)C)c3ccccc23)CC1CCO (stereo unspecified)	/	22.0	.	.	.
CCCC(=O)C1=C(O)C(C(=O)OC)C(C)(C)CC1=Nc1ccc(OC)cc1 (stereo unspecified)	46	.	.	/	.
CC1CN(CCOc2cccc(Oc3ccccc3)c2)CC(C)O1 (stereo unspecified)	.	.	.	.	.
CO[C@H]1CC[C@@H]2CCOc3ccc(C#N)cc3C(=O)N(C)C[C@@H](OC)[C@@H](C)C(=O)N(C)C[C@@H]1O2	/	.	.	.	.
COc1ccc(N2COC3c4cccc5cccc(c45)C32)cc1 (stereo unspecified)	.	/	/	87.8	/
COCCNC(=S)NCc1ccc2[nH]c3c(c2c1)CCCC3	.	.	33	.	.
CC1(C(=O)NCc2cccc(C(F)(F)F)c2)CCN1Cc1ccc(-c2ccccc2)o1 (stereo unspecified)	.	.	.	.	.
Cc1nc(S/C(=C/c2ccc(-c3ccc(C(=O)O)cc3)o2)C(=O)O)n[nH]1	.	37	.	.	.
Cn1ncc(C#N)c1/N=C/N1CCCCCC1	.	/	/	.	/
SMILES	PGC1a acetyl inh	SIRT5 block	DENV2 CPE rescue	C2C12 statin	S100A4 MyoIIA
C[C@@H]1CN([C@@H](C)CO)C(=O)c2cc(NC(=O)C3CCCCC3)ccc2O[C@H]1CN(C)C(=O)Nc1ccc(F)cc1	/	.	.	.	.
C[C@@H]1CN([C@@H](C)CO)C(=O)Cc2cc(NC(=O)c3ccncc3)ccc2O[C@H]1CN(C)CC1CC1	.	.	.	.	.
CCCNC(=O)N1C[C@@H]2N[C@H](C1)C2c1ccc(-c2ccc(OC)cc2)cc1 (stereo partly specified)	.	/	32!	/	/
CSC(=Cc1ccc(C(=O)c2ccc(C)cc2)n1C)S(C)=O (stereo unspecified)	/	/	.	/	.
O=C(Nc1nccs1)c1cccc2ccccc12	/	18	.	.	.
CCc1cc2c(=O)c(-c3cnn(-c4ccccc4)c3)c(C)oc2cc1OCC(=O)Nc1cccc(C)c1	/	26.5	.	/	.
Cc1cccc(S(=O)(=O)N2C[C@@H]3[C@H](c4ccccc42)[C@@H](CO)N3CC2CCCC2)c1	.	.	.	.	.
CS(=O)(=O)N(CC(=O)N1CCCC1)c1ccc(F)cc1	.	/	.	.	.
O=C(C[C@H]1C=C[C@H](NC(=O)C2CCC2)[C@@H](CO)O1)NCc1ccccc1Cl	.	.	.	.	.
CCOc1ccc(NC(=O)Cn2c(=O)n(CC3CCCO3)c(=O)c3ccccc32)cc1 (stereo unspecified)	.	15	.	.	.
Cc1nc(C(=O)NC2CCOCC2)sc1C1(C)CC(c2cccc([N+](=O)[O-])c2)=NO1 (stereo unspecified)	.	.	44	.	.
CN1CCN(C(=O)C[C@H]2CC[C@H]3[C@@H](COC[C@@H](O)CN3Cc3ccc(Oc4ccccc4)cc3)O2)CC1	.	.	.	.	.
C[C@@H]1CCCCO[C@H](CN(C)C(=O)Nc2ccc(C(F)(F)F)cc2)[C@H](C)CN([C@H](C)CO)C(=O)c2cc(NS(=O)(=O)c3ccc(F)cc3)ccc2O1	.	.	70.9	/	.
O=C(C[C@H]1CC[C@H]2[C@@H](COC[C@@H](O)CN2Cc2nccs2)O1)NCc1ccccc1	.	.	.	.	.
CN(C)C(=O)C[C@H]1CC[C@H]2[C@H](COc3ccc(NC(=O)C4CC4)cc3C(=O)N2C)O1	.	.	/	.	.
